Test results published in PMC10810238 (Arabian journal of chemistry, 2023).
Where “and” joins values, the source holds several entries; their conditions need not be identical. Equal entries are not always repeated. Where two headings read alike, the source gives them in different places.

Assays:
[1] = system: P. falciparum NF54 strain; assay: In vitro antiplasmodial screening, 3H-hypoxanthine incorporation assay; format: cell-based, Plasmodium falciparum; conditions: for Selectivity Index: L6 IC50 / Pf IC50
Summary of the method: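 P. falciparum NF54 erythrocytic stages were grown in human A+ red cells (2.5% haematocrit, 0.3% parasitaemia) in hypoxanthine-free RPMI 1640 with HEPES, NaHCO₃, neomycin and Albumax. Test compound was stocked in DMSO at 10 mg/ml and diluted in medium to […]. Plates ran 48 h at 37 °C under 4% CO₂/3% O₂/93% N₂, then 0.5 µCi ³H-hypoxanthine was added for 24 h. Cells were harvested for scintillation counting. IC50 came from sigmoidal curves by linear regression, with chloroquine as standard.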

[2] = In vitro cytotoxicity with L-6 cells; format: cell-based; conditions: rat, L-6 cells (rat skeletal myoblasts)
[3] = system: Plasmodium berghei NK 65 strain; assay: Peter's four-day suppressive test; format: in vivo, Plasmodium berghei in Swiss albino mice; conditions: for % Parasitemia: mean ± SEM
[4] = system: Plasmodium berghei NK 65 strain; assay: Mean Survival Time; format: in vivo, Plasmodium berghei in Swiss albino mice
Summary of the method: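 Peters' 4-day suppressive design: male and female Swiss albino mice (14–31 g) were inoculated with P. berghei NK 65 and randomised into five groups. Test compound in vehicle (100, 200 or 400 mg/kg) was given orally once daily on days 0–4, first dose 2 h after inoculation. Chloroquine at 100 mg/kg was the positive control and vehicle alone the negative control. Mortality was recorded for 30 days from inoculation.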

In vivo acute toxicity = assay: In vivo acute toxicity; design: species or system Swiss albino mice
Summary of the method: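 Male and female Swiss albino mice, 6–8 weeks old, were dosed per OECD guidance. Each group got one oral dose of test compound (100, 200, 400, 2000 or 5000 mg/kg) in 10% DMSO/10% Tween 80/80% water; a vehicle group served as control. Intoxication signs and mortality were watched for the first 30 min, then over 14 d. Mice were weighed on the first and final day (final day 14 d for the three lower doses, 7 d for the two higher). LD50 was the geometric mean of the least lethal dose and the highest non-lethal dose (Lorke). Kidney and liver were examined by histology, with paired t-test statistics.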

[5] = system: P. falciparum NF 54 strain; conditions: ref Miglianico et al., 2023; cited from earlier work
[6] = Plasmodium falciparum, NF54, read-out: Antiplasmodial (Pf) IC50, NF54 strain, erythrocytic stages
[7] = 100 mg/kg oral daily Days 0-4, Day 4 blood
[8] = 100 mg/kg oral daily Days 0-4, monitored 30 days, (+) = animals survived
[9] = read-out: Antiplasmodial (Pf) IC50, NF54 strain, erythrocytic stages

In the case of `N=C(NO)c1ccc(C(=O)NO)cc1` [Compound 1c, N-Hydroxy-4-(N-hydroxycarbamimidoyl)benzamide], the “Selectivity Index” value [1] is reported as 27.04, the IC50 [1, 6] is reported as 405 nM and the IC50 at 72 h [2] is reported as 11000 nM.
With `Nc1ccc(C(=O)NO)cc1` [Compound 3b, 4-Aminobenzenecarbohydroxamic acid] the “% Suppression ± SEM” value ([3]; 100 mg/kg oral daily Days 0-4) was 51.99 ± 10.38%, the “% Parasitemia” value [3, 7] was 6.25 ± 0.95% and the “% Suppression ± SEM” value ([3]; 200 mg/kg oral daily Days 0-4) was 78.55 ± 13.35%. The “% Parasitemia” value ([3]; 200 mg/kg oral daily Days 0-4, Day 4 blood) was 2.95 ± 1.95%, the “% Suppression ± SEM” value ([3]; 400 mg/kg oral daily Days 0-4) was 80.53% and 80.53 ± 3.26% and the “% Parasitemia” value ([3]; 400 mg/kg oral daily Days 0-4, Day 4 blood) was 2.6 ± 0.6%. The MST [4, 8] was 24 days, the MST ([4]; 200 mg/kg oral daily Days 0-4, monitored 30 days) was 29.5 days and the MST ([4]; 400 mg/kg oral daily Days 0-4, monitored 30 days, (+) = animals survived) was 30 (+) days. For the same compound, the “Selectivity Index” value [1] was 44.92, the IC50 [1, 6] was < 200 nM and the IC50 [1, 9] was 147 nM. For the same compound, the IC50 at 72 h [2] was 6600 nM, the “Mortality D0” value (In vivo acute toxicity; 100 mg/kg bdw oral, 4 mice) was 0 and the “Mortality D1” value (In vivo acute toxicity; 100 mg/kg bdw oral, 4 mice) was 0. The “Mortality D5” value (In vivo acute toxicity; 100 mg/kg bdw oral, 4 mice) was 1, the “Mortality D7” value (In vivo acute toxicity; 100 mg/kg bdw oral, 4 mice) was 0 and the “Mortality D14” value (In vivo acute toxicity; 100 mg/kg bdw oral, 4 mice) was 0. For the same compound, the Liver histology (In vivo acute toxicity; 100 mg/kg, 200 mg/kg and 400 mg/kg, mice) was “mild to moderate vacuolar degeneration of hepatocytes”, the Kidney histology (In vivo acute toxicity; 100 mg/kg, mice) was “Kidney tubular degeneration” and the “% Mortality” value (In vivo acute toxicity; 200 mg/kg bdw oral, 4 mice) was 0%. The “Mortality D0” value (In vivo acute toxicity; 200 mg/kg bdw oral, 4 mice) was 0, the “Mortality D1” value (In vivo acute toxicity; 200 mg/kg bdw oral, 4 mice) was 0 and the “Mortality D5” value (In vivo acute toxicity; 200 mg/kg bdw oral, 4 mice) was 0. For the same compound, the “Mortality D7” value (In vivo acute toxicity; 200 mg/kg bdw oral, 4 mice) was 0, the “Mortality D14” value (In vivo acute toxicity; 200 mg/kg bdw oral, 4 mice) was 0 and the “Mortality D0” value (In vivo acute toxicity; 400 mg/kg bdw oral, 4 mice) was 0. For the same compound, the “Mortality D1” value (In vivo acute toxicity; 400 mg/kg bdw oral, 4 mice) was 1, the “Mortality D5” value (In vivo acute toxicity; 400 mg/kg bdw oral, 4 mice) was 0 and the “Mortality D7” value (In vivo acute toxicity; 400 mg/kg bdw oral, 4 mice) was 0. For the same compound, the “Mortality D14” value (In vivo acute toxicity; 400 mg/kg bdw oral, 4 mice) was 0, the Kidney histology (In vivo acute toxicity; 400 mg/kg, mice) was “Severe congestion and edema” and the “% Mortality” value (In vivo acute toxicity; 2,000 mg/kg bdw oral, 4 mice) was 0%. For the same compound, the “Mortality D0” value (In vivo acute toxicity; 2,000 mg/kg bdw oral, 4 mice) was 0, the “Mortality D1” value (In vivo acute toxicity; 2,000 mg/kg bdw oral, 4 mice) was 0 and the “Mortality D5” value (In vivo acute toxicity; 2,000 mg/kg bdw oral, 4 mice) was 0. The “Mortality D7” value (In vivo acute toxicity; 2,000 mg/kg bdw oral, 4 mice) was 0, the “Mortality D14” value (In vivo acute toxicity; 2,000 mg/kg bdw oral, 4 mice) was 0 and the Kidney histology (In vivo acute toxicity; 2000 mg/kg, mice) was “no lesions”. For the same compound, the “% Mortality” value (In vivo acute toxicity; 5,000 mg/kg bdw oral, 1 mouse) was 0%, the “Mortality D0” value (In vivo acute toxicity; 5,000 mg/kg bdw oral, 1 mouse) was 0 and the “Mortality D1” value (In vivo acute toxicity; 5,000 mg/kg bdw oral, 1 mouse) was 0. The “Mortality D5” value (In vivo acute toxicity; 5,000 mg/kg bdw oral, 1 mouse) was 0, the “Mortality D7” value (In vivo acute toxicity; 5,000 mg/kg bdw oral, 1 mouse) was 0 and the “Mortality D14” value (In vivo acute toxicity; 5,000 mg/kg bdw oral, 1 mouse) was 0. The “Toxicity at the highest concentration limit” value (In vivo acute toxicity; 5000 mg/kg, single oral dose, mice) was “no toxicity” and the Body weight change (In vivo acute toxicity; with increase in concentration of compound, acute toxicity study, mice) was “gained additional weight”.
For `Cl.N=C(N)c1ccc(C(=O)NO)cc1` [Compound 1d, 4-Carbamimidoyl-N-hydroxybenzamide Hydrochloride], the “Selectivity Index” value [1] was 98.72, the IC50 [1, 6] was < 200 nM and the IC50 [1, 9] was 199 nM. It also gave an IC50 at 72 h [2] of 19600 nM.
For `CCc1nc(N)nc(N)c1-c1ccc(Cl)cc1` [Pyrimethamine], the IC50 [5] is listed as 17 nM.
Compound `COc1cc([C@@H]2c3cc4c(cc3[C@H](O)[C@H]3COC(=O)[C@H]23)OCO4)cc(OC)c1OC` [Podophyllotoxin, reference compound] has an IC50 at 72 h [2] of 2 nM.
For `N=C(NO)c1ccc(NC(=S)NOCc2ccccc2)cc1` [Compound 2b, 4-(3-(Benzyloxy)thioureido)-N-hydroxybenzimidamide], the “Selectivity Index” value [1] was 7.59, the IC50 [1, 6] was 2400 nM and the IC50 at 72 h [2] was 18200 nM.
In the case of `CCN(CC)CCCC(C)Nc1ccnc2cc(Cl)ccc12` (stereo not shown) [Chloroquine, chloroquine, reference compound], the “% Suppression ± SEM” value ([3]; 100 mg/kg oral daily Days 0-4) is reported as 81.71 ± 1.82%, the “% Parasitemia” value [3, 7] is reported as 2.4 ± 0.08% and the “% Suppression ± SEM” value ([3]; 100 mg/kg oral daily Days 0-4, listed as standard drug) is reported as 81.71%. The MST [4, 8] was 30 (+) days, the “Selectivity Index” value [1] was 33069.00 and the IC50 [1, 6] was 2 nM. The IC50 at 72 h [2] was 66100 nM.
For `CC1(C)N=C(N)N=C(N)N1c1ccc(Cl)cc1` [cycloguanil], the IC50 [5] is listed as 4.5 nM.
